Assay results taken from ChEMBL document CHEMBL1128216, “Rational design and synthesis of small molecule, non-oligosaccharide selectin inhibitors: (alpha-D-mannopyranosyloxy)biphenyl-substituted carboxylic acids” (J Med Chem, 1995).

Tests used:
[1] = target: T1, E-selectin (Homo sapiens, UniProt P16581); experiment: In vitro inhibition of HL60 (human leukemia) cell binding to human recombinant e-selectin.; type: cell-based, HL-60
T1 sequence (P16581 whole entry): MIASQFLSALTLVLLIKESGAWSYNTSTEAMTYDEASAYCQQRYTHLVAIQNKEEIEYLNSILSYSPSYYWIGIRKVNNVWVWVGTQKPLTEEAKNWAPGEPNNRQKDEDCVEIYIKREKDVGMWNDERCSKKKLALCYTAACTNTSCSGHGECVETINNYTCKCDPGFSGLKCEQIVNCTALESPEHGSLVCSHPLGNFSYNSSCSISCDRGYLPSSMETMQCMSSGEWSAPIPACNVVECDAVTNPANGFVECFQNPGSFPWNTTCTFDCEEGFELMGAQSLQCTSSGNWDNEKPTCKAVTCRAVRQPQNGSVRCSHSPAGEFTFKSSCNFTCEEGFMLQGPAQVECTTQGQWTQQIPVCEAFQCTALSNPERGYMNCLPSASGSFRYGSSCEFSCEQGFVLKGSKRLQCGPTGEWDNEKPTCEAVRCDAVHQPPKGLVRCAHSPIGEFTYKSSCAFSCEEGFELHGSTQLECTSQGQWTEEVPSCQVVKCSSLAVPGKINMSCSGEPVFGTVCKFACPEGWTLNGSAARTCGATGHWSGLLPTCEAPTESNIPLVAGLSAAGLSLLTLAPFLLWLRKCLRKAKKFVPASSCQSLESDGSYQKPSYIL
How it was run: (§1)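 Human E-selectin (lectin, EGF and two complement repeats) fused to mouse IgG was captured on anti-mouse IgG magnetic beads overnight at 4 °C. Wells were pre-blocked with 3% BSA/PBS. Compound in PBS was mixed with calcein-labelled HL60 cells (10⁷/mL, RPMI 1640 + 10% FCS) and beads (4 × 10⁶/mL) for 10 min at room temperature. Unbound cells were removed magnetically with two PBS washes, and bound cells were lysed in 1% NP40.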

[2] = target: T2, L-selectin (Mus musculus) (UniProt P18337); experiment: In vitro inhibitory activity against sialyl Lewis X expressing HL60 cell binding Selectin L at 1 mM concentration; type: cell-based; conditions: HL-60
T2 sequence (whole entry): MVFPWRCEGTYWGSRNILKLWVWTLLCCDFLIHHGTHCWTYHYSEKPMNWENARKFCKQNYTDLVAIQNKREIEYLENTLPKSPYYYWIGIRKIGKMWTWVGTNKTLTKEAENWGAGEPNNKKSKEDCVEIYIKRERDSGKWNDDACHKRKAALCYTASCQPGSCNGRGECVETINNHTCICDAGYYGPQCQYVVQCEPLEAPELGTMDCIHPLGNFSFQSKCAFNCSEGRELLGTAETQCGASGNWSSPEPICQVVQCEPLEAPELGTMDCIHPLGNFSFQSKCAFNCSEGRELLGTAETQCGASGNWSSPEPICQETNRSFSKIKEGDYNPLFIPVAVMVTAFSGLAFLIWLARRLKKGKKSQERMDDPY

[3] = target: T2, L-selectin (Mus musculus); experiment: In vitro inhibitory activity against sialyl Lewis X expressing HL60 cell binding Selectin L at 6 mM concentration; type: cell-based; conditions: HL-60
[4] = target: T3, P-selectin (Homo sapiens) (UniProt P16109); experiment: In vitro inhibitory activity against sialyl Lewis X expressing HL60 cell binding Selectin P at 23 mM concentration; type: cell-based; conditions: HL-60
T3 sequence (whole entry): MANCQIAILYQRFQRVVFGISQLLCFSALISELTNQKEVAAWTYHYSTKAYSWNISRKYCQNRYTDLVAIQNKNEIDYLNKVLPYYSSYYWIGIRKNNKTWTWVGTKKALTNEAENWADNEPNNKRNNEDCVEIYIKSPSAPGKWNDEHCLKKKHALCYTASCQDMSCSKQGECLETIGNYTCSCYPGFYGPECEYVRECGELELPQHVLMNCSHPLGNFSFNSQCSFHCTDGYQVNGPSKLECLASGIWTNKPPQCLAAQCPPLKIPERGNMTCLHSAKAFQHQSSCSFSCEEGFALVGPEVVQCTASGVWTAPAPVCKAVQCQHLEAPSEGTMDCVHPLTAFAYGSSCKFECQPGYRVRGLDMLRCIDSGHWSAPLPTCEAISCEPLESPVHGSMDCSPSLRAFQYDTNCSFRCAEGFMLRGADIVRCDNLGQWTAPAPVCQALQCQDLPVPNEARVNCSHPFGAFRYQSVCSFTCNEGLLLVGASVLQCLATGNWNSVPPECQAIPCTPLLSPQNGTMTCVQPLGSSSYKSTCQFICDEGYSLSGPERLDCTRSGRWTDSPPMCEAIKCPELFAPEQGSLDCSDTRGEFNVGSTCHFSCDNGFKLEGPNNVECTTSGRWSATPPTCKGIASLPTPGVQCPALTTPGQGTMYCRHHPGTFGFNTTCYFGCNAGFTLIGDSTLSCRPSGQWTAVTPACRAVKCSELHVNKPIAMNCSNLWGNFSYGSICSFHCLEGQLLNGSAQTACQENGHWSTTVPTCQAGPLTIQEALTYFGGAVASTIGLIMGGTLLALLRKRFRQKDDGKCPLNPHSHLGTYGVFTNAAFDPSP

[5] = target: T4, E-selectin (Homo sapiens) (UniProt P16581); experiment: In vitro inhibitory activity against sialyl Lewis X expressing HL60 cell binding to recombinant human E-selectin at 128 mM concentration; type: cell-based; conditions: HL-60; 18 mM; in the assay text read “18 mM” for “128 mM”; how it was run: as §1
T4 sequence (whole entry): T1 sequence (P16581 whole entry)

[6] = target: T5, L-selectin (Mus musculus, UniProt P18337); experiment: In vitro inhibitory activity against sialyl Lewis X expressing HL60 cell binding Selectin L; type: cell-based, HL-60
T5 sequence (P18337 whole entry): T2 sequence (whole entry)

[7] = target: T6, P-selectin (Homo sapiens, UniProt P16109); experiment: In vitro inhibitory activity against sialyl Lewis X expressing HL60 cell binding Selectin P; type: cell-based, HL-60
T6 sequence (P16109 whole entry): T3 sequence (whole entry)

[8] = target: T4, E-selectin (Homo sapiens); experiment: In vitro inhibitory activity against sialyl Lewis X expressing HL60 cell binding to recombinant human E-selectin at 20 mM concentration; type: cell-based; conditions: HL-60; how it was run: as §1
[9] = target: T3, P-selectin (Homo sapiens); experiment: In vitro inhibitory activity against sialyl Lewis X expressing HL60 cell binding Selectin P at 20 mM concentration; type: cell-based; conditions: HL-60
[10] = target: T2, L-selectin (Mus musculus); experiment: In vitro inhibitory activity against sialyl Lewis X expressing HL60 cell binding to Selectin L at 8 mM concentration; type: cell-based; conditions: HL-60
[11] = target: T2, L-selectin (Mus musculus); experiment: In vitro inhibitory activity against sialyl Lewis X expressing HL60 cell binding to Selectin L at 7 mM concentration; type: cell-based; conditions: HL-60
[12] = target: T3, P-selectin (Homo sapiens); experiment: In vitro inhibitory activity against sialyl Lewis X expressing HL60 cell binding Selectin P at 25 mM concentration; type: cell-based; conditions: HL-60
[13] = target: T2, L-selectin (Mus musculus); experiment: In vitro inhibitory activity against sialyl Lewis X expressing HL60 cell binding to Selectin L at 5 mM concentration; type: cell-based; conditions: HL-60
[14] = target: T2, L-selectin (Mus musculus); experiment: In vitro inhibitory activity against sialyl Lewis X expressing HL60 cell binding to Selectin L at 6 mM concentration; type: cell-based; conditions: HL-60
[15] = target: T4, E-selectin (Homo sapiens); experiment: In vitro inhibitory activity against sialyl Lewis X expressing HL60 cell binding to recombinant human E-selectin at 16.3 mM concentration; type: cell-based; conditions: HL-60; how it was run: as §1
[16] = target: T4, E-selectin (Homo sapiens); experiment: In vitro inhibitory activity against sialyl Lewis X expressing HL60 cell binding to recombinant human E-selectin at 40 mM concentration; type: cell-based; conditions: HL-60; how it was run: as §1
[17] = target: T4, E-selectin (Homo sapiens); experiment: In vitro inhibitory activity against sialyl Lewis X expressing HL60 cell binding to recombinant human E-selectin at 1 mM concentration; type: cell-based; conditions: HL-60; how it was run: as §1

O=S(=O)(O)CCc1cccc(-c2ccccc2O[C@H]2O[C@H](CO)[C@@H](O)[C@@H](O)[C@@H]2O)c1
IC50 [1]: 20 mM

O=C(O)CCNC(=O)c1ccc(-c2ccccc2O[C@H]2O[C@H](CO)[C@@H](O)[C@@H](O)[C@@H]2O)cc1
inhibition [2]: 0%
IC50 [1]: 36 mM

O=C(O)CNC(=O)c1cccc(-c2ccccc2O[C@H]2O[C@H](CO)[C@@H](O)[C@@H](O)[C@@H]2O)c1
inhibition [3]: 0%
inhibition [4]: 25%
inhibition [5]: 0%

CC(=O)N[C@H]1[C@H]([C@H](O)[C@H](O)CO)O[C@@](O[C@H]2[C@@H](O)[C@@H](CO)O[C@@H](O[C@@H]([C@H](O[C@@H]3O[C@@H](C)[C@@H](O)[C@@H](O)[C@@H]3O)[C@H](C=O)NC(C)=O)[C@H](O)CO)[C@@H]2O)(C(=O)O)C[C@@H]1O [SIALYL LEWIS X]
IC50 [6]: 2 mM
IC50 [1]: 3 mM
IC50 [7]: 2 mM

Cc1c(OCC(=O)O)cccc1-c1ccccc1O[C@H]1O[C@H](CO)[C@@H](O)[C@@H](O)[C@@H]1O
inhibition [8]: 0%
inhibition [9]: 0%
inhibition [10]: 0%

O=C(O)c1ccc(-c2ccccc2O[C@H]2O[C@H](CO)[C@@H](O)[C@@H](O)[C@@H]2O)cc1
IC50 [1]: 14.6 mM
inhibition [11]: 0%
inhibition [9]: 0%

O=C(O)COc1ccccc1-c1ccccc1O[C@H]1O[C@H](CO)[C@@H](O)[C@@H](O)[C@@H]1O
IC50 [1]: 20 mM
inhibition [12]: 20%
inhibition [10]: 0%

CC(C(=O)O)c1cccc(-c2ccccc2O[C@H]2O[C@H](CO)[C@@H](O)[C@@H](O)[C@@H]2O)c1 (stereo in doubt; 9r)
IC50 [7]: 20 mM

Cc1ccc(OCC(=O)O)cc1-c1ccccc1O[C@H]1O[C@H](CO)[C@@H](O)[C@@H](O)[C@@H]1O
IC50 [1]: 20.2 mM
IC50 [7]: 12 mM

O=C(O)CC[C@H](NC(=O)c1cccc(-c2ccccc2O[C@H]2O[C@H](CO)[C@@H](O)[C@@H](O)[C@@H]2O)c1)C(=O)O
IC50 [1]: 15.8 mM
inhibition [13]: 15%

O=C(O)CNC(=O)c1ccc(-c2ccccc2O[C@H]2O[C@H](CO)[C@@H](O)[C@@H](O)[C@@H]2O)cc1
IC50 [1]: 4.6 mM
inhibition [14]: 0%
inhibition [9]: 0%

O=C(O)CC(NC(=O)c1ccc(-c2ccccc2O[C@H]2O[C@H](CO)[C@@H](O)[C@@H](O)[C@@H]2O)cc1)C(=O)O (some centres undefined)
inhibition [15]: 0%
IC50 [6]: 5 mM
IC50 [7]: 2 mM

O=C(NC(Cc1ccccc1)C(=O)O)c1ccc(-c2ccccc2O[C@H]2O[C@H](CO)[C@@H](O)[C@@H](O)[C@@H]2O)cc1 (some centres undefined)
IC50 [1]: 11.5 mM

OC[C@H]1O[C@H](Oc2ccccc2-c2cccc(Cc3nnn[nH]3)c2)[C@@H](O)[C@H](O)[C@@H]1O
inhibition [16]: 17%

O=C(N[C@H](Cc1ccccc1)C(=O)O)c1cccc(-c2ccccc2O[C@H]2O[C@H](CO)[C@@H](O)[C@@H](O)[C@@H]2O)c1
inhibition [3]: 0%
inhibition [17]: 14%
inhibition [9]: 5%
